NCF1 inh = p47phox (human) inhibition | P14598 | p47phox/p22phox peptide binding, fluorescence polarization, 2 h | inhibition, % at 24.7 µM | actives 0.53% (n = 220,000) | AID 1274;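 also: 0% = p47phox with labelled peptide and 100% = labelled peptide alone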
eIF4E 4G PPI = inhibitors of eIF4E and eIF4G interaction in translation initiation. P63073+Q04637. TR-FRET eIF4E-eIF4GI(517-606) binding, 2 h. inhibition, % at 21.7 µM. actives 0.37% (n = 220,000). AID 782;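 also: 0% = full FRET control wells and 100% = background wells lacking eIF4GI fragment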
14-3-3 Bad inh = disrupts binding of bovine 14-3-3 zeta to phospho-Bad peptide; actives 0.71% (n = 220,000); P63103; TR-FRET 14-3-3zeta/Dy647-pBad peptide displacement, 1 h; inhibition, % at 21.7 µM;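 active = inhibition above about 70%, limit read from the data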;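 also: 0% = full 14-3-3 plus peptide FRET controls and 100% = background without 14-3-3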
Tb MetRS inh = Trypanosoma brucei MetRS inhibition; AID 624268; purified T. brucei MetRS, ATP depletion, Kinase-Glo luminescence; actives 0.4% (n = 360,000); inhibition, % at 11.9 µM;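 active = inhibition above a per-plate cutoff of the control wells' mean inhibition plus 3 SD, cut at about 5.5% in these data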;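 also: 0% = DMSO wells median and 100% = median of wells with control inhibitor compound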
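Material: T. brucei methionyl-tRNA synthetase, purified; reagent: substrates ATP, L-methionine and bulk Escherichia coli tRNA; dosing: 11.9 µM single point; timing: 15 min plus 2 h at 25 °C; detection: luminescence of leftover ATP; evaluation: % inhibition; control set: DMSO-only wells as low control; replicates: singlicate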
UBC9 SUMO inh = SUMOylation inhibition | actives 0.36% (n = 290,000) | AID 2006 | P63279 | inhibition, % at 35 µM | HTRF SUMOylation assay, SAE1/SAE2 + UBC9, in vitro; in the data active = inhibition above about 50%, passing the limit was not always enough
p97 ATPase inh = human p97 ATPase inhibition | P55072 | recombinant p97 ATPase, Kinase-Glo ATP luminescence, 3 h | inhibition, % at 8 µM | actives 0.42% (n = 220,000) | AID 1481; in the data active = inhibition above about 15%;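 also: 0% = DMSO vehicle and 100% = wells lacking enzyme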
Target sequence (P55072 whole entry, looked up): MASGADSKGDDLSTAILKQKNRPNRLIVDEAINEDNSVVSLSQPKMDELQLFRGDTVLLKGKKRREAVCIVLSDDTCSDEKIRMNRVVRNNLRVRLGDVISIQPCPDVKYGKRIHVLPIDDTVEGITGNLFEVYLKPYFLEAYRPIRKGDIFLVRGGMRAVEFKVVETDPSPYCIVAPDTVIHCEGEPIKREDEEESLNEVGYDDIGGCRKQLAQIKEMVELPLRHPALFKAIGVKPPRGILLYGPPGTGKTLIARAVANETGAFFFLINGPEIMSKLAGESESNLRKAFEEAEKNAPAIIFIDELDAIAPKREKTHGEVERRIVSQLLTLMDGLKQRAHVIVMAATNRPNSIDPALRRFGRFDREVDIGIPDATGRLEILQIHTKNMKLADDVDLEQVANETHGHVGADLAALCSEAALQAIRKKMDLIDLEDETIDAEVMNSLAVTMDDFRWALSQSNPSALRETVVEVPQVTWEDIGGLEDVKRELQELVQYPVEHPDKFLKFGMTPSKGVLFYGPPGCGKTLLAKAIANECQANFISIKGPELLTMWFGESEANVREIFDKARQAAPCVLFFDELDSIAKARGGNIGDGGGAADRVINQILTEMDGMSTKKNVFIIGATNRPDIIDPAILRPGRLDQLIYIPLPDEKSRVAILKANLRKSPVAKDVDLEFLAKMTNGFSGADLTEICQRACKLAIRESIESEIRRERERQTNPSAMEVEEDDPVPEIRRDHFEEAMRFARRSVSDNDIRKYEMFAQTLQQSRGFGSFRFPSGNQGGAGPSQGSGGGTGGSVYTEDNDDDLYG
Active calls of the source: *; . = no result shown; [ ] = remark or other dose. Rows were chosen to be rich in hits. Some 1.6% of all compounds tested hit in one or more screens of this group.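 The calls were made as follows, unless noted: active = inhibition above about 30% (limit read from the data); inactive = the rest.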

SMILES	NCF1 inh	eIF4E 4G PPI	14-3-3 Bad inh	Tb MetRS inh	UBC9 SUMO inh	p97 ATPase inh
CN1CCN(CCOc2cccc(Cl)c2)CC1	-16	5	73*	0	14	-3
CCNc1nc(-c2sc(NC(=O)C(C)(C)C)nc2C)c(-n2cc(-c3ccccc3)nn2)s1	.	.	.	-2	.	.
Clc1ccc(N=c2ssnc2Cl)cc1	28	31*[fluorescence artefact?]	44	0	2	2
CCOc1ccc2cc(C3CC(c4ccco4)=NN3S(C)(=O)=O)c(=O)[nH]c2c1 (centres undefined)	-36	36*	5	0	22	9
Cc1ccccc1-c1nc(CS(=O)(=O)CC(=O)NCCN2CCOCC2)c(C)o1	69*	6	-4	1	-5	0
COc1cc(CNc2ccc(N3CCCC3)cc2)ccc1OCc1ccccc1F	-3	32*[fluorescence artefact?]	2	-1	14	5
CC(=O)Nc1cc(-c2ccc(F)cc2)cn2c(-c3ccc(S(C)(=O)=O)cc3)cnc12	.	.	.	0	.	.
O=C(Nc1ccc(F)cc1)C(c1ccccc1OC(F)(F)F)N1CCN(c2cccc(C(F)(F)F)n2)CC1 (centres undefined)	.	.	.	-1	.	.
COc1ccc(C)cc1-n1nnnc1SCc1nc(N)nc(N(C)C)n1	.	.	.	0	.	.
COc1ccc(CNC(=O)COc2ccc(S(=O)(=O)N3CCOCC3)cc2C)cc1	.	.	.	0	-2	.
Cc1cc(C(=O)CN2CCN(CC(=O)Nc3ccc(F)cc3)CC2)c(C)n1C1CC1	.	.	.	0	.	.
CC(c1ccccc1)C(Cc1nc2ccccc2[nH]1)c1nc2ccccc2[nH]1 (centres undefined)	-23	2	-20	.	-46	7
CCOc1cc(C(=O)Nc2ccc3c4c(cccc24)C(=O)N3CC)cc(OCC)c1OCC	-1	59*	-2	0	-3	-5
O=C(c1ccccc1)N(Nc1ccccc1)c1ccccc1	-8	99*	0	-1	8	1
CCOC(=O)N(C)[C@H]1C[C@H]2c3[nH]c4ccccc4c3CCN2C[C@H]1[C@H](C)O	.	.	.	0	.	.
CCn1c(SCC(=O)N(C)Cc2ccc(OC)c(F)c2)nc2cc(S(N)(=O)=O)ccc21	.	.	.	-1	2	.
O=C(C[C@@H]1C[C@@H]2c3cc(NC(=O)C4CCOCC4)ccc3O[C@@H]2[C@H](CO)O1)NCc1ccccn1	.	.	.	1	.	.
COc1ccc(/C=N/Nc2cc(N(C)C)nc(N(C)C)n2)cc1	-6	21	-1	0	95*	4
CCCCNC(=O)c1[nH]c(C2CCNCC2)nc1-c1cccc(C(F)(F)F)c1	.	.	.	0	.	.
Cc1ccc(S(=O)(=O)C(C#N)c2nc3ccccc3nc2N2CCCCC2)cc1 (centres undefined)	.	.	.	.	83*	.
Cc1cc(C(=O)CSc2nc(N)cc(N)n2)c(C)n1C1CC1	-13	2	-12	1	51*	10
Cc1cccc(C)c1OCCOC(=O)c1n[nH]c2ccccc12	-6	-1	89*	0	-7	-3
NC(=O)CCn1c(=O)oc2ccccc21	68*	10	36	0	-17	1
CCN(C(=O)Cc1cccs1)c1nnc(-c2cc(OC)c(OC)c(OC)c2)s1	-13	0	-1	0	-4	-3
COc1ccc(NC(=O)CC2C(=O)N(C)C(=S)N2Cc2cccs2)cc1 (centres undefined)	-4	8	-23	0	8	4
SMILES	NCF1 inh	eIF4E 4G PPI	14-3-3 Bad inh	Tb MetRS inh	UBC9 SUMO inh	p97 ATPase inh
O=C(Nc1nnc(-c2ccccc2SCc2ccccc2)s1)Nc1ccccc1F	-12	-5	-6	2	70*	-8
O=C(O)C(Cc1ccccc1)N1C(=O)/C(=C/C=C/c2ccco2)SC1=S (centres undefined)	-71	53*	95*	1	73*	27*
CCN(CC(=O)NCc1ccc(Cl)cc1)C(=O)CSCC(=O)Nc1cccc(C)c1	.	.	.	0	-25	.
COC(=O)c1onc(-c2c(Cl)cccc2Cl)c1C(=O)OC	47*	3	1	-1	-16	-3
CC1C(=O)NN=C1C(=O)N/N=C\c1ccc(O)cc1O (centres undefined)	-8	1	-5	0	89*	-3
O=c1[nH]c2ccc(S(=O)(=O)Nc3ccc(-c4nnc5n4CCCCC5)cc3)cc2o1	56*	-19	-2	0	20	6
Cc1ccccc1NC1=C/C(=N\S(=O)(=O)c2ccc(C(=O)O)cc2)c2ccccc2C1=O	.	.	.	9.7*	88*	.
CC1OC2CC(=O)OC2C2=C1C(=O)c1c(O)cccc1C2=O (centres undefined)	.	.	.	2	.	.
CCCCCCCCN1C(=O)[C@H](CC(=O)N2CCN(C(=O)c3ccco3)CC2)C[C@@]2(C(=O)OC)CC(C)(C)CC=C12	.	.	.	0	.	.
CN(CCCOc1ccccc1Br)Cc1ccccc1	-7	3	2	0	19	0
COc1cc(/C=C2\SC(=S)N(NS(=O)(=O)c3ccc(C)cc3)C2=O)ccc1O	-241	-1	-8	5	15	11
COC(=O)c1c(C)cc(OC(C)=O)c(C)c1OC(C)=O	-15	33*	-3	-1	31	4
C/C(=N\Nc1nc2ccccc2[nH]1)c1ccc2c(c1)OCCO2	-58	3	-10	3	1	4
CCc1cccc(OCC2Cn3c(nc4c3c(=O)n(C)c(=O)n4C)O2)c1 (centres undefined)	.	.	.	1	-1	.
Cc1ccc(S(=O)(=O)N2CCN(C(C(=O)Nc3ccc(F)cc3)c3ccccc3)CC2)cc1 (centres undefined)	9	6	1	0	-14	-3
CC(C)NC(=O)c1ccccc1-c1ccccc1	-3	-1	3	-2	6	0
COc1cccc(NC(=S)N(CCCN2CCCC2)Cc2cccn2Cc2ccc(Cl)cc2)c1	-10	-1	2	0	-4	-6
Cc1ccc(NC2=C/C(=N/S(=O)(=O)c3cccs3)c3ccccc3C2=O)cc1C	36*	4	-4	-1	-2	-3
COc1ccc(N=Nc2nc(-c3ccccc3)c(-c3ccccc3)[nH]2)cc1	-51	-3	-2	-1	-16	-2
O=c1c2c(-c3ccccc3)csc2nc2c3ccccc3c(NCCN3CCOCC3)nn12	74*	26	43	0	-9	8
COCCN1C(=O)N(c2cccc(C)c2)C(=O)C1CC(=O)Nc1ccc(F)cc1 (centres undefined)	7	4	93*	0	-1	5
CCc1cc(=S)n2c([nH]c3ccccc32)c1C#N	-5	3	-8	0	23	4
CCOC(=O)c1c(CN2CCOCC2)oc2ccc(OC)cc12	1	-3	79*	-1	31	3
Cc1sc2nc3ccc(NCc4ccco4)nn3c(=O)c2c1C	-10	-14	27	-1	56*	5
Cc1ccccc1-n1c(SCC(=O)NCc2cccs2)nc2ccccc2c1=O	30*	-3	3	0	9	4
